Data taken from ChEMBL document CHEMBL3877249, “Novel 2-aryl-4-(4'-hydroxyphenyl)-5H-indeno[1,2-b]pyridines as potent DNA non-intercalative topoisomerase catalytic inhibitors” (Eur J Med Chem, 2017).
Activity calls are given as the source filed them. The calls are words filed in the database; no cut-off is given here.

Experiments:
[1] = biological target: DNA topoisomerase 2-alpha (Homo sapiens) (UniProt P11388); assay: Inhibition of human DNA topoisomerase-2alpha ATPase activity at 400 uM using supercoiled pBR322 DNA as substrate after 1 hr by malachite green dye based assay relative to control
Sequence of DNA topoisomerase 2-alpha (Homo sapiens) (P11388 whole entry): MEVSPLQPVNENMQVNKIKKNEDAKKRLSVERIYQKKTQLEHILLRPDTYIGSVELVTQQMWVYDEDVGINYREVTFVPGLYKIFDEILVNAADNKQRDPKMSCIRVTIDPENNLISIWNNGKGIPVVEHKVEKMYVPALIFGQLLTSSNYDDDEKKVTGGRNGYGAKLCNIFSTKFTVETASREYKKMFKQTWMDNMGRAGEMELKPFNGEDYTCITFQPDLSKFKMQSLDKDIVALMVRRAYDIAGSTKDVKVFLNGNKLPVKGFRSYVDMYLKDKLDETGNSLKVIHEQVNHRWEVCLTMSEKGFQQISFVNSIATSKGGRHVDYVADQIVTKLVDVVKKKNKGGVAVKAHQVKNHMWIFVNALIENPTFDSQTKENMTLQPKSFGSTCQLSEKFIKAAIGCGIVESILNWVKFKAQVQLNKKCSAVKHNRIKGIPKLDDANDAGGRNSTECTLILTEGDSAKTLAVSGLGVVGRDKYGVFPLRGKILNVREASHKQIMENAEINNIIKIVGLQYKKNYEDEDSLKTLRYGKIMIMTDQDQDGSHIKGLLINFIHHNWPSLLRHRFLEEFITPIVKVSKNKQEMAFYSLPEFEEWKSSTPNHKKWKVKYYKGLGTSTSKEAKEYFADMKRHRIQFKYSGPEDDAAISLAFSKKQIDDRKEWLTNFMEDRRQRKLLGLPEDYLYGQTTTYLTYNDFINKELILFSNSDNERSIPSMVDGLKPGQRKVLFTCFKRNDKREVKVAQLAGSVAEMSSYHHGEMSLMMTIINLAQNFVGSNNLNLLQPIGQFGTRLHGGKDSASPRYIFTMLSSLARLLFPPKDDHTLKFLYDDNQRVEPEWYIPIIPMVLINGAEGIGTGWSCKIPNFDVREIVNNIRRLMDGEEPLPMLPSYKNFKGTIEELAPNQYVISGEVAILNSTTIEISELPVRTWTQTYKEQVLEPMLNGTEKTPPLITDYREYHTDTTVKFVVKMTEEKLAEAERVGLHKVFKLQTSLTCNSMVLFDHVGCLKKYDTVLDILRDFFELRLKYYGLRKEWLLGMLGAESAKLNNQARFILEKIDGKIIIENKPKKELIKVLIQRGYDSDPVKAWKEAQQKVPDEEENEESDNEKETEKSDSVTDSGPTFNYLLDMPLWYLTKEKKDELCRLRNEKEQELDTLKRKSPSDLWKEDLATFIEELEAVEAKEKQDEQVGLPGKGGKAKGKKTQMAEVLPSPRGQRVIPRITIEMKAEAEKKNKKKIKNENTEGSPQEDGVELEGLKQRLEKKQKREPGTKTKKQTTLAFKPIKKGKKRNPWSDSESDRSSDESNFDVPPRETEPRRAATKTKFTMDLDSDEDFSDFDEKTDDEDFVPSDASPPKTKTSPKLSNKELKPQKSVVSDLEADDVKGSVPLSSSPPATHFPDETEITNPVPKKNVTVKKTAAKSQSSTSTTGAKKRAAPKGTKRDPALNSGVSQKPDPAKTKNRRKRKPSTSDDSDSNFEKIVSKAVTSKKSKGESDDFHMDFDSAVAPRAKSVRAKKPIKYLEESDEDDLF
Outline: (§1)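 Topo IIα ATPase: 4 units of enzyme with 100 ng supercoiled pBR322 and 250 µM ATP in 10 mM Tris-HCl pH 7.9, 50 mM NaCl, 50 mM KCl, 5 mM MgCl2, 0.1 mM EDTA, 15 µg/mL BSA at 37 °C for 1 h. Malachite green reagent was then added for 30 min at room temperature, and released phosphate was read at 620 nm.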

[2] = biological target: DNA topoisomerase 2-alpha (Homo sapiens) (UniProt P11388); assay: Inhibition of human DNA topoisomerase-2alpha ATPase activity at 200 uM using supercoiled pBR322 DNA as substrate after 1 hr by malachite green dye based assay relative to control; outline: as §1
[3] = biological target: DNA topoisomerase 2-alpha (Homo sapiens) (UniProt P11388); assay: Inhibition of human DNA topoisomerase-2alpha ATPase activity at 300 uM using supercoiled pBR322 DNA as substrate after 1 hr by malachite green dye based assay relative to control; outline: as §1
Homo sapiens [4] = organism: Homo sapiens; assay: Inhibition of DNA topoisomerase catalytic activity in human T47D nuclear extract at 20 uM using supercoiled pBR322 DNA as substrate after 24 hrs by ethidium bromide staining based agarose gel electrophoresis relative to control
Outline: (§2)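 T47D cells at 5 × 10^5 per 60 mm dish were grown to 80% confluence, washed with FBS-free medium and treated 24 h. Nuclear extracts were prepared in HEPES/MgCl2/KCl/DTT/NP40 buffer, then extracted with NaCl buffer. The amount of extract that fully relaxes 100 ng pBR322 at 37 °C in 20 min was set as the unit. Products were run on agarose in TAE and stained with ethidium bromide (0.5 µg/mL).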

[5] = biological target: DNA topoisomerase 2-alpha (Homo sapiens) (UniProt P11388); assay: Inhibition of human DNA topoisomerase-2alpha at 100 uM using supercoiled pBR322 DNA as substrate after 30 mins by ethidium bromide staining based agarose gel electrophoresis relative to control
Outline: (§3)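 Human topo IIα, 1 unit set by full relaxation of pBR322, with 100 ng pBR322 for 30 min in 10 mM Tris-HCl pH 7.9, 50 mM NaCl, 5 mM MgCl2, 1 mM EDTA and BSA. Stop was with EDTA. Screening was at 100 µM, with retest at 20 µM if inhibition exceeded 30%. Gel was 1% agarose at 25 V for 4 h in TAE, stained with ethidium bromide. Mean ± S.D. from three experiments in triplicate.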

[6] = Antiproliferative activity against HEK293 cells after 72 hrs by CCK8 assay; assay type: cell-based; conditions: Homo sapiens, HEK293, 72 h
Outline: (§4)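 Cells seeded at 2–4 × 10^4 per well, grown overnight in medium with 10% FBS at 37 °C and 5% CO2. After 4 h FBS starvation they were exposed to graded compound concentrations for 72 h. CCK-8 was added for a further 4 h and absorbance read at 450 nm. IC50 came from a four-parameter logistic fit.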

[7] = Antiproliferative activity against human HCT15 cells after 72 hrs by CCK8 assay; assay type: functional, cell-based; conditions: HCT-15, 72 h; outline: as §4
[8] = Antiproliferative activity against human DU145 cells after 72 hrs by CCK8 assay; assay type: functional, cell-based; conditions: DU-145, 72 h; outline: as §4
[9] = biological target: DNA topoisomerase 2-alpha (Homo sapiens) (UniProt P11388); assay: Inhibition of human DNA topoisomerase-2alpha at 500 uM using supercoiled pBR322 DNA as substrate after 20 mins by ethidium bromide staining based agarose gel electrophoresis relative to control
[10] = biological target: T1, DNA topoisomerase 1 (Homo sapiens) (UniProt P11387); assay: Inhibition of human DNA topoisomerase-1 at 20 uM using supercoiled pBR322 DNA as substrate after 30 mins by ethidium bromide staining based agarose gel electrophoresis relative to control
T1 sequence (whole entry): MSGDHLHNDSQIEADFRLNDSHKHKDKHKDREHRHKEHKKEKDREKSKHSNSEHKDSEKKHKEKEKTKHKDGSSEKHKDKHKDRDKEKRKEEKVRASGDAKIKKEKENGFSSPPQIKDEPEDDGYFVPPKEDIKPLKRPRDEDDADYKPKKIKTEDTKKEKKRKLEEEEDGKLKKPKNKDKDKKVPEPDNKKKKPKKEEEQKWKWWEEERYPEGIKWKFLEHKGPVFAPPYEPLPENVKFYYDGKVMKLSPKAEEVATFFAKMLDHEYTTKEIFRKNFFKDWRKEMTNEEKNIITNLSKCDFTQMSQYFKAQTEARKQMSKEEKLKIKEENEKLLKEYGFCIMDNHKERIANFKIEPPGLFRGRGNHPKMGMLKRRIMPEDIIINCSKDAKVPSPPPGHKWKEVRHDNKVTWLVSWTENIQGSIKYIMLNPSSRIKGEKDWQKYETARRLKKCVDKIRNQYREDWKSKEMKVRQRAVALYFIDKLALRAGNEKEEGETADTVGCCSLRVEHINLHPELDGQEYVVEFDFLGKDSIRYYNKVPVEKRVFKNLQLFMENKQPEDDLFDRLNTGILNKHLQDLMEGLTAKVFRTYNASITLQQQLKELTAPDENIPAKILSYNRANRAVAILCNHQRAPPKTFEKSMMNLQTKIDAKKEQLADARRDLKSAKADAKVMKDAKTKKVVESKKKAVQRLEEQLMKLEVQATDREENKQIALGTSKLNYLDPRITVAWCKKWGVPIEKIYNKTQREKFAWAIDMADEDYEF
Outline: (§5)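 Recombinant human topo I, 1 unit (the amount that fully relaxes supercoiled pBR322), with 100 ng pBR322 DNA at 37 °C for 30 min in 10 mM Tris-HCl pH 7.9, 150 mM NaCl, 0.1% BSA. Compounds were screened at 100 µM, and those above 30% inhibition were retested at 20 µM. Products ran on 1% agarose at 15 V for 7 h in TAE with ethidium bromide staining. Mean ± S.D. from three experiments in triplicate.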

[11] = Antiproliferative activity against HFL1 cells after 72 hrs by CCK8 assay; assay type: cell-based; conditions: Homo sapiens, HFL1, 72 h; outline: as §4
[12] = Antiproliferative activity against human HeLa cells after 72 hrs by CCK8 assay; assay type: functional, cell-based; outline: as §4
[13] = Antiproliferative activity against human T47D cells after 72 hrs by CCK8 assay; assay type: functional, cell-based; outline: as §4
Homo sapiens [14] = organism: Homo sapiens; assay: Inhibition of DNA topoisomerase catalytic activity in human T47D nuclear extract at 50 uM using supercoiled pBR322 DNA as substrate after 24 hrs by ethidium bromide staining based agarose gel electrophoresis relative to control; outline: as §2
[15] = biological target: T1, DNA topoisomerase 1 (Homo sapiens); assay: Inhibition of human DNA topoisomerase-1 at 100 uM using supercoiled pBR322 DNA as substrate after 30 mins by ethidium bromide staining based agarose gel electrophoresis relative to control; outline: as §5
[16] = biological target: DNA topoisomerase 2-alpha (Homo sapiens) (UniProt P11388); assay: Inhibition of human DNA topoisomerase-2alpha at 20 uM using supercoiled pBR322 DNA as substrate after 30 mins by ethidium bromide staining based agarose gel electrophoresis relative to control; outline: as §3

| inhibition [1] | inhibition [2] | inhibition [3] | inhibition (Homo sapiens [4]) | inhibition [5] | inhibition [9] | inhibition [10] | inhibition (Homo sapiens [14]) | inhibition [15] | inhibition [16] | SMILES | IC50 [6] | IC50 [7] | IC50 [8] | IC50 [11] | IC50 [12] | IC50 [13] |
| --- | --- | --- | --- | --- | --- | --- | --- | --- | --- | --- | --- | --- | --- | --- | --- | --- |
| 55.9% | 22.7% | 33.3% | – | – | – | – | – | – | – | CO[C@@H]1[C@@H](OC(N)=O)[C@@H](O)[C@H](Oc2ccc3c(O)c(NC(=O)c4ccc(O)c(CC=C(C)C)c4)c(=O)oc3c2C)OC1(C)C | – | – | – | – | – | – |
| 0% | – | – | 34.3% | 95.1% | Active | 53.5% | 97% | 69.7% | 92.2% | Oc1ccc(-c2cc(-c3ccco3)nc3c2Cc2ccccc2-3)cc1 | 3.47 µM | 3.12 µM | 3.74 µM | 7.99 µM | 3.96 µM | 0.95 µM |
